KCNK9 inh: KCNK9 potassium channel inhibitors, primary screen, HEK293 cells, thallium flux. Potassium channel subfamily K member 9 (Homo sapiens), Q9NPC2. FluxOR thallium flux fluorescence; stronger effect = lower value. B-score at 10 µM. hit rate 1.2% among 310,000. AID 488922, 2010;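 active means ratio B-score over 3 SD below the library mean, with starting fluorescence within 5 SD of its mean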;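 further: negative B-score means less thallium flux so channel inhibition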
Target sequence (Q9NPC2 whole entry, looked up): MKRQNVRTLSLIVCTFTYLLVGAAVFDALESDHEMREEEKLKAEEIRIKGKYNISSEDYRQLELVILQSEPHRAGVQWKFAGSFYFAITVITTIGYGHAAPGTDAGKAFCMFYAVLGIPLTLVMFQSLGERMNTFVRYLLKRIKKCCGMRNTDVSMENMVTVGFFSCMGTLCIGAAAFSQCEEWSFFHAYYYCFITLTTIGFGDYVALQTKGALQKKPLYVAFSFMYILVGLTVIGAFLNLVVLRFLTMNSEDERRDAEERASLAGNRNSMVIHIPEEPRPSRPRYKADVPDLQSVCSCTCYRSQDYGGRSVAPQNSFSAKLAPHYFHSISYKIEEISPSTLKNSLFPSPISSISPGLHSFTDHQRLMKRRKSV
hERG rescue: hERG rescue from dofetilide block, primary screen, cell-based, CHO-hERG, FluxOR thallium flux, dofetilide IC70. activation (rescue from dofetilide block), less the hit threshold, % at 10 µM. Voltage-gated inwardly rectifying potassium channel KCNH2 (Homo sapiens), Q12809. dofetilide IC70 present. hit rate 0.51% among 310,000;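 active means activation above the mean of controls blocked by dofetilide plus 5 SD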;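 further: thallium influx through hERG after potassium depolarization seen as dye fluorescence rise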
KCNK3 block: human KCNK3 channel inhibitors, primary screen, CHO cells, FluxOR thallium flux, B-score; FluxOR fluorescence; stronger effect = lower value; Potassium channel subfamily K member 3 (Homo sapiens), O14649; B-score at 10 µM; hit rate 0.84% among 340,000;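 active means B-score under library mean minus 4 SD, starting fluorescence ratio at most library mean plus 5 SD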;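 further: more negative B-score means stronger inhibition of thallium flux through KCNK3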
KCNQ1 block: inhibitors of human KCNQ1 channel, primary screen, cell-based, thallium flux, high-throughput; Potassium voltage-gated channel subfamily KQT member 1 (Homo sapiens), P51787; CHO-K1 KCNQ1, FluxOR thallium flux fluorescence; stronger effect = higher value; B-score at 10 µM; hit rate 1.3% among 310,000; AID 2642, 2010;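 active means compounds whose thallium flux B-score, printed positive for inhibition, exceeds three library SD while starting fluorescence stays within three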;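 further: channel opened by potassium depolarization with thallium stimulus after 20 min compound exposure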
KCNQ1 act: potentiators or activators of KCNQ1 channel, primary screen, cell-based, thallium flux, high-throughput. CHO-K1 KCNQ1, thallium flux FluxOR fluorescence; stronger effect = higher value. B-score at 10 µM. Potassium voltage-gated channel subfamily KQT member 1 (Homo sapiens), P51787. hit rate 0.35% among 310,000. AID 2648, 2010;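 active means fluorescence ratio B-score, a plate-corrected score, at least three library SD, with initial intensity B-score within 5 SD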
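Assay system: CHO-K1 cells stably expressing KCNQ1; Medium: assay buffer with matched DMSO; Also added: K+/Tl+ depolarizing stimulus; Dosing: single dose; Timing: dye 90 min, compound 20 min, room temperature; Measured by: kinetic FluxOR thallium fluorescence, 10-s 1-Hz baseline, 110-s post-stimulus read; Read-out: peak-minus-minimum fluorescence over initial fluorescence, negative-control normalized, B-scored.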
KCNK3 confirm: retest of human KCNK3 channel inhibitors, confirmation, CHO cells, FluxOR thallium flux, triplicate. shares compounds with KCNK3 block. FluxOR fluorescence; 0% buffer, 100% carvedilol maximal block. ratio percent of control, % at 10 µM. hit rate 99% among 2,400. AID 651638, 2012;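 active means ratio percent of control, averaged over triplicates, above buffer control mean plus 5 SD, cut at about 64% in these data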;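 further: ratio is the fluorescence rise from min to max over baseline after thallium stimulus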
KCNK3 uninduced: thallium flux inhibition in non-induced cells, primary screen, counter-screen for KCNK3 inhibitor project, cell-based, non-induced KCNK3 line, FluxOR thallium, triplicate. shares compounds with KCNK3 block. hit rate 40% among 2,400. AID 651747, 2012. non-induced KCNK3 parental cells; stronger effect = lower value. thallium flux ratio (lower = more inhibition) at 10 µM;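 active means thallium flux ratio, averaged over three wells, more than 5 SD below the buffer control mean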;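 further: host cells are CHO cells without KCNK3 induction; ratio is peak minus trough fluorescence over baseline then normalized to buffer controls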
Starred values were filed as active, the others as inactive; i = inactive; . = no result given. An excerpt weighted towards active compounds, which were near 3.1% of everything screened.

SMILES	KCNK9 inh	hERG rescue	KCNK3 block	KCNQ1 block	KCNQ1 act	KCNK3 confirm	KCNK3 uninduced
CCOc1ccc(NC(=S)Nc2ccc(OCC)cc2)cc1	i	-21	i	i	i	.	.
CCN(CC)C1=N/C(=C\c2ccco2)C(=O)N1c1ccccc1	i	-12	i	i	i	.	.
Cc1cc2oc(=O)cc(CN(C)Cc3cccc(F)c3)c2cc1Cl	i	-11	-11*	i	i	100*	i
Cc1cc(C)c2nc(Nc3nc(-c4ccccc4)cc(=O)[nH]3)nc(C)c2c1	i	-9	i	i	i	.	.
CCOC(=O)c1c(NC(=O)C2CCCO2)sc(C)c1C (centres undefined)	i	1	-11*	i	i	109*	i
Cc1ccc(NC(=O)c2ccc(F)cc2)cc1S(=O)(=O)N1CCCCCC1	i	-12	-11*	i	i	101*	i
Cc1cccc(NC(=O)NC2CCCc3ccccc32)c1 (centres undefined)	i	-18	-9.4*	i	i	121*	0.14*
Oc1ccccc1/C=N/c1c(-c2ccco2)nc2ccccn12	i	-17	-9.7*	i	i	95*	i
O=C(O)c1ccc(CS(=O)(=O)c2ccc(Br)cc2)cc1	i	-5	i	i	i	.	.
COC(=O)c1sc2nc(N3CCCCC3)c3c(c2c1N)CCCC3	i	-9	-11*	i	i	104*	i
Cc1cc2oc(=O)cc(CN(C)Cc3ccccc3Cl)c2cc1C	i	-9	-10*	6*	i	57*	i
CNC(=O)COC(=O)c1ccc2c(c1)NC(=O)C1CCCN21 (centres undefined)	i	-10	.	i	i	.	.
COc1ccccc1NC(=O)c1ccc(COc2ccccc2OC)cc1	i	-8	-8.8*	i	i	103*	i
CC1=C(C(=O)Nc2cccc(C(=O)NCc3ccccc3C)c2)SCCO1	-6.6*	-11	-8.8*	i	i	100*	i
O=C(Cn1ncc2c([nH]c3ccccc32)c1=O)N1CCOCC1	i	-4	i	i	i	.	.
O=C(CCN1c2ccccc2Sc2ccccc21)OCc1nnc(-c2ccccc2)o1	i	-6	-9.5*	i	i	73*	i
O=C(Nc1ccc(Cl)cc1)Nc1ccccc1CC[N+](=O)[O-]	i	-11	-11*	8*	i	82*	i
CCn1cc(CN2CCC(n3nccc3NC(=O)c3ccccc3C)CC2)c(C)n1	i	-7	i	i	i	.	.
Cc1cc(C)c(-c2cc(NC(=O)COC(=O)c3ccc(C#N)cc3)n(-c3ccccc3)n2)cc1C	i	-2	i	i	i	.	.
CCc1cc(CN2CCOCC2)c(NC(=O)c2ccccc2)s1	i	-13	-9.3*	i	i	102*	i
CC(C)(C)n1nc2c(c1NC(=O)COc1ccc(Cl)cc1)CS(=O)(=O)C2	i	-8	i	i	i	.	.
COc1ccccc1NC(=S)N(C(C)C)C(C)c1ccccn1 (centres undefined)	i	-8	i	i	i	.	.
COc1cc(OC)cc(N(C(=O)CNC(=O)c2cccs2)C(C(=O)NCC2CCCO2)c2ccccc2)c1 (centres undefined)	i	-8	i	i	i	.	.
NC(=O)C1CCN(C(=O)CNC(=O)c2ccc(F)cc2)CC1	.	.	i	.	.	.	.
Cc1cc(C)c2c(CN3CCC(C)CC3)cc(=O)oc2c1C	i	-4	-12*	i	i	103*	i
SMILES	KCNK9 inh	hERG rescue	KCNK3 block	KCNQ1 block	KCNQ1 act	KCNK3 confirm	KCNK3 uninduced
CC1(C(=O)OCC(=O)Nc2nc(-c3ccc(F)c(F)c3)cs2)CC1(Cl)Cl (centres undefined)	i	-20	-10*	i	i	140*	0.14*
Cc1ccccc1-c1nnn(Cc2ccc(F)cc2Cl)n1	i	-11	-9*	i	i	101*	i
O=C(c1cccc2ccccc12)C1CCCN(C(=O)c2ccc(N3CCOCC3)cc2)C1 (centres undefined)	i	-14	-9.3*	i	i	99*	i
CN1CC(=O)N(CC(=O)Nc2ccc(N3CCOCC3)cc2)C1=O	.	.	i	.	.	.	.
CCc1c(C)nc2cc(-c3ccc(OC)c(OC)c3)nn2c1N1CCC(C)CC1	i	-16	-8.9*	i	i	104*	i
Cc1ccc(S(=O)(=O)NC(C)C(=O)NC2CCCCCC2)cc1 (centres undefined)	i	-6	i	i	i	.	.
CC(=O)Nc1cc([N+](=O)[O-])ccc1OCc1ccccc1	.	.	i	.	.	.	.
Clc1ccccc1-c1nc(-c2ccc(Br)o2)no1	i	-2	-10*	i	i	123*	0.15*
CCCc1cc(NCCCn2ccnc2)n2nc(C)c(-c3ccccc3)c2n1	i	-22	-8.8*	i	i	109*	0.15*
Cc1nn2c(-c3cccc(NC(=O)c4ccco4)c3)nnc2c2ccccc12	i	-20	-14*	i	i	106*	i
COC(=O)C1=C(C)NC(C)=C(C(=O)OCC2CCCO2)C1c1cccc(Cl)c1 (centres undefined)	i	-14	-11*	i	i	117*	i
CCC(C)NC(=O)Nc1ccc(F)c(Cl)c1 (centres undefined)	i	-10	-10*	i	i	92*	0.16*
CCn1cc(CCC(=O)NCCc2ccccc2)c2ccccc21	i	-1	i	i	i	.	.
O=C(NNC(=O)c1cc(-c2ccncc2)nc2ccccc12)Nc1ccc(F)cc1	i	-8	i	i	i	.	.
O=C(COc1ccc(Br)cc1F)NC1CC1	.	.	i	.	.	.	.
